Reference: ChEMBL document CHEMBL4152308, “Synthesis and biological evaluation of novel 2-oxo-1,2-dihydroquinoline-4-carboxamide derivatives for the treatment of esophageal squamous cell carcinoma” (Eur J Med Chem, 2018)
pIC50: −log10 of the molar value. Activity calls are given as the source filed them. No cut-off for these calls is given here.

What was measured:
[1] = tested on: KYSE-410; experiment: Cell cycle arrest in human KYSE410 cells assessed as accumulation at G1 phase at 1 uM after 24 to 48 hrs by propidium iodide staining based flow cytometry (reference value: 65.4%); assay type: functional
[2] = tested on: KYSE-410; experiment: Cell cycle arrest in human KYSE410 cells assessed as accumulation at S phase at 1 uM after 24 to 48 hrs by propidium iodide staining based flow cytometry (reference value: 22.3%); assay type: functional
[3] = tested on: KYSE-410; experiment: Cell cycle arrest in human KYSE410 cells assessed as accumulation at G2 phase at 1 uM after 24 to 48 hrs by propidium iodide staining based flow cytometry (reference value: 12.2%); assay type: functional
[4] = tested on: KYSE-410; experiment: Cell cycle arrest in human KYSE410 cells assessed as accumulation at G1 phase at 5 uM after 24 to 48 hrs by propidium iodide staining based flow cytometry (reference value: 65.4%); assay type: functional
[5] = tested on: KYSE-410; experiment: Cell cycle arrest in human KYSE410 cells assessed as accumulation at S phase at 5 uM after 24 to 48 hrs by propidium iodide staining based flow cytometry (reference value: 22.3%); assay type: functional
[6] = tested on: KYSE-410; experiment: Cell cycle arrest in human KYSE410 cells assessed as accumulation at G2 phase at 5 uM after 24 to 48 hrs by propidium iodide staining based flow cytometry (reference value: 12.2%); assay type: functional
[7] = tested on: KYSE-410; experiment: Antiproliferative activity against human KYSE410 cells after 72 hrs by MTT assay; assay type: functional, cell-based; details: KYSE-410, 72 h
Method in brief: (§1)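 Cells grown as monolayers at 37 °C, 5% CO2, mycoplasma-checked, in exponential phase. Cells seeded in 96-well plates, 24 h attachment, then compound added for 72 h. MTT 0.3 mg/mL for 3 h at 37 °C, DMSO solubilization, absorbance at 570 nm. Inhibition = (1 − A/C) × 100%. IC50 from log(concentration) vs % inhibition plot; triplicate wells, SD from ≥3 independent experiments.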

[8] = tested on: KYSE-70 cell line; experiment: Antiproliferative activity against human KYSE-70 cells after 72 hrs by MTT assay; assay type: functional, cell-based; details: KYSE-70, 72 h; method in brief: as §1
[9] = tested on: MIA PaCa-2; experiment: Antiproliferative activity against human MIAPaCa2 cells after 72 hrs by MTT assay; assay type: functional, cell-based; details: MIA PaCa-2, 72 h; method in brief: as §1
[10] = tested on: OVCAR-8; experiment: Antiproliferative activity against human OVCAR8 cells after 72 hrs by MTT assay; assay type: functional, cell-based; details: OVCAR-8, 72 h; method in brief: as §1
[11] = tested on: SK-OV-3; experiment: Antiproliferative activity against human SKOV3 cells after 72 hrs by MTT assay; assay type: functional, cell-based; details: SK-OV-3, 72 h; method in brief: as §1
[12] = tested on: MIA PaCa-2; experiment: Inhibition of autophagy in human MIAPaCa2 cells assessed as decrease in bafilomycin-induced LC3B level at 1 to 10 uM after 24 hrs by Western blot analysis; assay type: functional, cell-based
Method in brief: (§2)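 Cells treated 24 h at indicated concentrations, with bafilomycin for induced-LC3B readouts. Lysis in RIPA with protease inhibitors, BCA protein assay, samples heated 5 min at 100 °C. Equal protein run on 15% SDS-PAGE, transferred to PVDF. Anti-LC3B primary overnight at 4 °C, GAPDH as loading control, anti-rabbit secondary, TBST washes.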

[13] = tested on: KYSE-410; experiment: Inhibition of autophagy in human KYSE410 cells assessed as decrease in bafilomycin-induced LC3B level at 1 to 10 uM after 24 hrs by Western blot analysis; assay type: functional, cell-based; method in brief: as §2
[14] = tested on: KYSE-410; experiment: Inhibition of colony formation in human KYSE410 cells at 0.4 to 30 uM after 7 days by crystal violet staining based assay; assay type: functional, cell-based
Method in brief: (§3)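 Seeding at 250 cells/well in 96-well plates, attached 24 h, then serial compound dilutions added at 37 °C. Culture continued 7 days until colonies formed. Colonies washed, stained with 2% crystal violet for 1 h, then rinsed thoroughly with water.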

[15] = tested on: KYSE-70 cell line; experiment: Inhibition of colony formation in human KYSE-70 cells at 0.4 to 30 uM after 7 days by crystal violet staining based assay; assay type: functional, cell-based; method in brief: as §3
[16] = tested on: KYSE-410; experiment: Induction of autophagy in human KYSE410 cells assessed as increase in LC3B level at 10 to 50 uM after 24 hrs by Western blot analysis; assay type: functional, cell-based; method in brief: as §2

Structure (SMILES)	pIC50 [7]	pIC50 [8]	further results
CCN(CC)CCCC(C)Nc1ccnc2cc(Cl)ccc12 (centres undefined) [CHLOROQUINE]			Activity [1]: 65.6%; Activity [2]: 20.7%; Activity [3]: 13.7%; Activity [4]: 64.3%; Activity [5]: 24.4%; Activity [6]: 11.3%
O=C(Nc1cc(F)cc(F)c1)c1cc(=O)[nH]c2c(O)cccc12	< 4.70	< 4.70	
COc1ccc(OC)c(NC(=O)c2cc(=O)[nH]c3cc(Br)ccc23)c1	< 4.70	< 4.70	
O=C(Nc1ccccn1)c1cc(=O)[nH]c2cc(Br)ccc12	5.01	4.96	pIC50 [9]: 4.67; pIC50 [10]: < 4.70; pIC50 [11]: < 4.70; Activity [1]: 70.8%; Activity [2]: 18.5%; Activity [3]: 10.8%; Activity [4]: 62.1%; Activity [5]: 19.5%; Activity [6]: 18.5%
O=C(Nc1cc(F)cc(F)c1)c1cc(=O)[nH]c2cc(C(F)(F)F)ccc12	4.75	4.85	
O=C(Nc1cccc(OC(F)(F)F)c1)c1cc(=O)[nH]c2cc(Br)ccc12	4.85	< 4.70	
COc1cccc(NC(=O)c2cc(=O)[nH]c3cc(Br)ccc23)c1	< 4.70	< 4.70	
O=C(Nc1ccc(Cl)cc1)c1ccnc2cc(Br)ccc12	< 4.70	< 4.70	
O=C(Nc1cccc(F)c1)c1cc(=O)[nH]c2cc(-c3ccccc3F)ccc12	< 4.70	< 4.70	
O=C(Nc1cccc(F)c1)c1cc(=O)n(Cc2ccccc2)c2cc(Br)ccc12	< 4.70	< 4.70	
Nc1ccc(-c2ccc3c(C(=O)Nc4cccc(F)c4)cc(=O)[nH]c3c2)cc1	< 4.70	< 4.70	
COc1ccc(-c2ccc3c(C(=O)Nc4cccc(F)c4)cc(=O)[nH]c3c2)cc1	4.74	< 4.70	
O=C(Nc1cc(F)cc(F)c1)c1cc(=O)[nH]c2cc(Cl)ccc12	4.96	5.05	
O=C(Nc1cc(F)c(F)c(F)c1)c1cc(=O)[nH]c2cc(Br)ccc12	< 4.70	< 4.70	
Cc1cc(-c2ccc3c(C(=O)Nc4cccc(F)c4)cc(=O)[nH]c3c2)c(C)cc1F	< 4.70	< 4.70	
O=C(Nc1cccc(F)c1)c1cc(=O)[nH]c2cc(-c3ccc(F)cc3)ccc12	4.99	5.48	pIC50 [9]: 4.71; pIC50 [10]: 4.65; pIC50 [11]: 4.78
O=C(Nc1cccc(F)c1)c1cc(=O)[nH]c2cc(-c3ccccc3)ccc12	< 4.70	< 4.70	
O=C(Nc1cccc(F)c1)c1cc(=O)[nH]c2cc(Br)ccc12	5.14	5.05	pIC50 [9]: 5.12; pIC50 [10]: 5.24; pIC50 [11]: 4.97; inhibition [12]: Active; inhibition [13]: Active; Activity [1]: 61.9%; Activity [2]: 25.1%; Activity [3]: 13%; Activity [4]: 53.6%; Activity [5]: 24%; Activity [6]: 22.4%
O=C(Nc1cccc(F)c1)c1cc(=O)[nH]c2cc(F)ccc12	< 4.70	< 4.70	
COc1ccccc1NC(=O)c1cc(=O)[nH]c2cc(Br)ccc12	< 4.70	< 4.70	
CC(C)(C)c1ccc(NC(=O)c2cc(=O)[nH]c3cc(Br)ccc23)cc1	< 4.70	< 4.70	inhibition [14]: inactive; inhibition [15]: inactive
C#Cc1ccc2c(C(=O)Nc3cccc(F)c3)cc(=O)[nH]c2c1	5.01	5.02	
O=C(Nc1ccc(OC(F)(F)F)cc1)c1cc(=O)[nH]c2cc(Br)ccc12	< 4.70	< 4.70	
O=C(Nc1cccc(F)c1)c1cc(=O)[nH]c2cc(-c3cccc(F)c3)ccc12	4.96	4.92	
CCN(CC)CCCC(C)Nc1ccc2c(C(=O)Nc3cccc(F)c3)cc(=O)[nH]c2c1 (centres undefined)	< 4.70	< 4.70	Activity [16]: Active
O=C(c1cc(=O)[nH]c2cc(Br)ccc12)N1CCCCC1	< 4.70	< 4.70	
COc1ccccc1NC(=O)c1ccnc2cc(Br)ccc12	< 4.70	< 4.70	
